From PubChem
Rows were chosen to be rich in hits. Some 0.62% of all compounds tested hit in one or more screens of this group.
Arbovirus inh: antivirals against arbovirus infection, primary screen, cell-based, full library, 10K replicate subset; arbovirus infection cell-based antiviral screen; AID 1251, 2008; 0.37% of 200,000 active; inhibition, % at 10 µM; in the data active means inhibition above about 30%
ABCB1 block: ABCB1 efflux pump inhibitors, primary screen, cell-based, multiplex, flow cytometry, ABCG2 counter-screen | inhibition, % at 6.6 µM | CCRF-Adr cells, JC-1 efflux | ATP-dependent translocase ABCB1 (Homo sapiens), P08183 | 0.067% of 190,000 active; in the data active means inhibition above about 40%;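 further: higher value means more JC-1 retained so stronger ABCB1 efflux block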
Target sequence (P08183 whole entry, looked up): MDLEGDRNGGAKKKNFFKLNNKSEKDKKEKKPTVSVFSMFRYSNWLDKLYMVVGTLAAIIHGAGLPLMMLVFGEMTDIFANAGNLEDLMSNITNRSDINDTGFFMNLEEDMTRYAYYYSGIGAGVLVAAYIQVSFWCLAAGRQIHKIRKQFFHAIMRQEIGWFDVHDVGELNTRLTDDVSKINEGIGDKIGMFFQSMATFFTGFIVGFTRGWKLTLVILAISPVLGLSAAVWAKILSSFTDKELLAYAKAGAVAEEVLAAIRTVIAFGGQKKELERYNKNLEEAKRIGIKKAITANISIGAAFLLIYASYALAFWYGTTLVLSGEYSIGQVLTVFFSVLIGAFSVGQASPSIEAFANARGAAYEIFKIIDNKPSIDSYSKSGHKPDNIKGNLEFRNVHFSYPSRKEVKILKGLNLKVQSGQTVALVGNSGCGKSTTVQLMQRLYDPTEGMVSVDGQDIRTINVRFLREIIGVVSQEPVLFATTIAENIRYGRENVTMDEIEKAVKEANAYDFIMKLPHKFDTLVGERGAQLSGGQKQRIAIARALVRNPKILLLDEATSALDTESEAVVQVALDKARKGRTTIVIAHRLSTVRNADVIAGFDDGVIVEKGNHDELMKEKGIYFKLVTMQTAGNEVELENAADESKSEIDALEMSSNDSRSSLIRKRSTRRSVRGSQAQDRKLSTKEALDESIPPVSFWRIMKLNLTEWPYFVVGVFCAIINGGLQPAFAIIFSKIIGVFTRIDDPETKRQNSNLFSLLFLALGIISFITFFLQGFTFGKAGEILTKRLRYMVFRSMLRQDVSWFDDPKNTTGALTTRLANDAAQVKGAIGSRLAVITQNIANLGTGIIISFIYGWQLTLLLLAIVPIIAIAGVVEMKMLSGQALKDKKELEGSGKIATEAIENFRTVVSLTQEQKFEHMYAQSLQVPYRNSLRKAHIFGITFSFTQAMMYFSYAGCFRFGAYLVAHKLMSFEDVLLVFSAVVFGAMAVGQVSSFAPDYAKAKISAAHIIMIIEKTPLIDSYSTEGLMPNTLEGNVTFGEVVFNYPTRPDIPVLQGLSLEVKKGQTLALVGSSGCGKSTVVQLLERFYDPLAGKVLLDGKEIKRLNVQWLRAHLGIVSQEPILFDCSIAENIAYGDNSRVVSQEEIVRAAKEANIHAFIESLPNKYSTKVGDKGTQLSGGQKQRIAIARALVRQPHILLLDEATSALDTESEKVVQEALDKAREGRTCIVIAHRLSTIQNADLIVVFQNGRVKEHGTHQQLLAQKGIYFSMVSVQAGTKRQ
ABCG2 block: ABCG2 efflux pump inhibitors, primary screen, multiplex with ABCB1, IgMXP3 cells, flow cytometry. 0.1% of 190,000 active. AID 1325, 2008. Broad substrate specificity ATP-binding cassette transporter ABCG2 (Homo sapiens), Q9UNQ0. inhibition, % at 6.6 µM. JC-1 efflux;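 active means inhibition above 80%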
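Test system: IgMXP3 cells (ABCG2) mixed with DDAO far-red-labelled CCRF-Adr cells (ABCB1). Reagent: JC-1 transporter substrate. Compound dosing: single test compound dose, 6.6 µM final. Times: 10 min compound exposure, 25 °C. Detection: flow cytometry of retained JC-1 fluorescence. Read-out basis: efflux inhibition in percent versus controls. Controls: nicardipine and DMSO wells.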
MDM2 E3 inh: MDM2-luciferase reporter signal enhancers, primary screen, MDM2 E3 ligase inhibitor project, cell-based, luminescence, 1536-well. E3 ubiquitin-protein ligase Mdm2 (Homo sapiens), Q00987. cell-based MDM2 ubiquitination luciferase reporter, 2 h; 0 = plate control, 100 = twice control, blank-subtracted. signal enhancement, % at 5 µM. 0.11% of 210,000 active;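 active means signal enhancement of 30% or more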;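 further: luminescence tracks abundance of the self-degrading MDM2-luciferase fusion protein; higher signal means inhibition of MDM2 E3 ligase activity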
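Assay system: stable mammalian line carrying autodegrading MDM2–luciferase fusion reporter; Input: 2000 cells in each well; Compound dosing: single-point 5 µM; Schedule: 2 h compound exposure at 37 °C; Signal: SteadyLite luciferase luminescence after 15 min room-temperature reagent incubation; Evaluation: % luminescence enhancement versus blank-corrected plate control mean; Benchmarks: plate controls and plate blanks.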
Rad51 HR inh: human RAD51 strand exchange inhibitors, primary screen, biochemical, fluorescence. 0.085% of 200,000 active. inhibition, % at 10 µM. hRad51 DNA strand exchange, fluorescence dequenching;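 active means inhibition above 40% at the single screening dose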
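Test system: preformed human Rad51 ssDNA filaments. Compound dosing: single dose, 10 µM final compound. Incubation: filaments 15 min 37 °C, then compound 30 min. Technique: FRET fluorescence dequenching, excitation 485 nm, emission 520 nm. Read-out basis: percent inhibition from fluorescence, normalised to plate control and blank means. Benchmarks: plate controls and plate blanks.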
Large screens that a line does not name were inactive.

CC(=O)NCc1ccc(S(=O)(=O)NC(C(=O)O)C(C)C)cc1 (configuration not stated)	none
Cc1nc(/C(N)=N/OC(=O)Cc2ccccc2)no1	none
CCOC(=O)C(NC(=O)c1cccc(Cl)c1)(OCc1ccc(F)cc1)C(F)(F)F (configuration not stated)	Arbovirus inh 49
Cc1cccc(NC(=O)C2(c3cccs3)CCOCC2)n1	none
COc1ccc(/C=N/Nc2ccc(C(=O)O)cc2)cc1Br	none
CCOc1cccc(C(=O)Nc2ccccc2N2CCN(C(=O)C(C)C)CC2)c1	Arbovirus inh 35
COc1ccc(N=CC2=C(Nc3ccc(OC)cc3)c3c(C)nn(-c4ccccn4)c3CC2)cc1	none (no result: Arbovirus inh, ABCB1 block, ABCG2 block, MDM2 E3 inh)
CCOC(=O)C(C(=O)OCC)C1OC(=O)c2cc3c(cc21)C(=O)OC3C(C(=O)OCC)C(=O)OCC (configuration not stated)	none
COC(=O)c1cc2n(n1)CCN(Cc1ccccc1F)C2=O	none
CCCC(=O)Oc1ccccc1C1SCc2cc(C)c(C)cc2CS1	Arbovirus inh 32 (no result: Rad51 HR inh)
CC1CCCCN1C(=O)COC(=O)/C=C/c1ccc2ccccc2n1 (configuration not stated)	none
Oc1ccc2cc(Br)ccc2c1CN1CCCC1	none
O=C(/C=C/c1cnc2ccccc2n1)NC12CC3CC(CC(C3)C1)C2	none
Cn1c(=O)c2c(nc(Br)n2CCCc2ccccc2)n(C)c1=O	none (no result: Rad51 HR inh)
CSc1ncc(Cl)c(C(=O)C(C#N)c2nc3c(C)cc(C)cc3c(=O)[nH]2)n1 (configuration not stated)	Arbovirus inh 41
CCN(CC)c1ccc(NC(=O)CCCOc2cccc(C)c2)cc1	Rad51 HR inh 41
CN(C)c1ccc(-c2nnc(-c3cccs3)o2)cc1	none
N#Cc1c(SCc2cccc(Cl)c2)sc(C(=O)c2ccccc2)c1N	Arbovirus inh 48
COCCNC(=O)C/C(C)=N/NC(=O)C(=O)NC1CCCCC1	none
Cc1nc(S/C(=C/c2ccc(-c3cccc(Cl)c3)o2)C(=O)O)n[nH]1	Arbovirus inh 33 (no result: Rad51 HR inh)
O=C(NCC1CCCO1)c1ccc(Br)o1 (configuration not stated)	Rad51 HR inh 41
Fc1cccc(CN2CCN(c3nc4nonc4nc3NC3CC3)CC2)c1	none
CC(C)(C)c1ccc(C(=O)Nc2sc3c(c2C(=O)O)CCC3)cc1	Arbovirus inh 32
CC(NC(=O)Cn1ncc(Cl)c(Cl)c1=O)C12CC3CC(CC(C3)C1)C2 (configuration not stated)	MDM2 E3 inh 99
Brc1ccc(-c2cnc(-c3cccs3)o2)cc1	MDM2 E3 inh 32
CCOC(=O)C(NC(=O)c1ccccc1)(OCc1ccc(F)cc1)C(F)(F)F (configuration not stated)	none
O=C(CNCc1ccco1)Nc1ccc(Oc2ccccc2)cc1	none
CC(=O)Nc1ccc(CN2CCCC(C(=O)c3ccc(C(F)(F)F)cc3)C2)cc1 (configuration not stated)	none (no result: Rad51 HR inh)
FC(F)(F)c1nnc2ccc(N3CCCC3)nn12	Rad51 HR inh 57
O=C(Nc1sc2c(c1C(=O)O)CCCCC2)c1cccs1	Arbovirus inh 46
Cn1c(=O)[nH]c(=O)c2c1nc(Br)n2CCCc1ccccc1	MDM2 E3 inh 30 (no result: Rad51 HR inh)
CC(C)(C)c1ccc(C(=O)NC(=S)NCC2CCCO2)cc1 (configuration not stated)	Arbovirus inh 40
Cc1cc(C)c(S(=O)(=O)c2ccccc2)c(OC(=O)c2cc(F)c(F)cc2Cl)n1	MDM2 E3 inh 35
CCC(C)NC(=O)CN(c1ccc(Cl)c(Cl)c1)S(C)(=O)=O (configuration not stated)	none
CN(C(=O)c1coc(=O)c2ccccc12)c1ccc(Br)cc1	Arbovirus inh 40
COc1ccc(-c2csc(Nc3ccc(C)cn3)n2)cc1OC	Arbovirus inh 53
Cc1c2cc(O)c(=O)cc-2oc2cc(O)c(O)cc12	ABCB1 block 47
CCCCNc1ccc(C(=O)O)cc1	none (no result: Arbovirus inh, ABCB1 block, ABCG2 block, Rad51 HR inh)
Cc1cccc(-n2nc(C)c3c(C(=O)O)cc(-c4cccs4)nc32)c1	Arbovirus inh 42
COc1cccc(N2CCN(c3ncnc4c3[nH]c3ccc(F)cc34)CC2C)c1 (configuration not stated)	none
COc1ccc(C(=O)/C=C/c2ccc(OC)c(CN3CCOCC3)c2)cc1	none
Cc1cccc(OCCCC(=O)Nc2ccc(S(N)(=O)=O)cc2)c1	none
COc1ccc(-c2nc(NC(=O)c3ccc(OCC(=O)N4CCOCC4)c(OC)c3)sc2C)cc1	Arbovirus inh 45
CC(=O)N1CCN(Cc2nc3cc(NC(=O)c4cccc(Br)c4)ccc3n2C)CC1	none (no result: Arbovirus inh, ABCB1 block, ABCG2 block, Rad51 HR inh)
COC(=O)c1cc2n(n1)CCN(Cc1ccc(F)cc1)C2=O	Rad51 HR inh 46
COc1ccc2[nH]c(=O)c(CN(C(=O)c3cccnc3)c3ccccc3C)cc2c1	none (no result: Arbovirus inh, ABCB1 block, ABCG2 block, Rad51 HR inh)
Cc1ccc(C(=O)Nc2sc3c(c2C(=O)O)CCCCC3)o1	Arbovirus inh 47
COc1ccc2[nH]c3c(N4CC(C)OC(C)C4)ncnc3c2c1 (configuration not stated)	MDM2 E3 inh 35
CC1=NOC(=O)/C1=C\c1ccc(-c2cccc(Cl)c2)o1	none
CCc1cc2c(=O)c(-c3cscn3)coc2c(CN(C)C)c1O	Arbovirus inh 38
C=CCOc1c(Br)cc(/C=N/Nc2ccc(C(=O)O)cc2)cc1OCC	Arbovirus inh 31
COc1ccccc1Oc1ccc(S(=O)(=O)N2CCCC2)cc1	none (no result: Rad51 HR inh)
COc1ccc(C(=O)/C=C/c2ccc(OC)c(Cn3nnc4ccccc43)c2)cc1	Arbovirus inh 37
CC(C)(C)c1ccc(C(=O)NNC(=S)NCC2CCCO2)cc1 (configuration not stated)	none
COc1ccc(Oc2ccc(S(=O)(=O)N3CCCCC3)cc2S(=O)(=O)N2CCCCC2)cc1	Arbovirus inh 36 (no result: ABCB1 block, ABCG2 block)
Cc1ccc(C(=O)NCCSc2ccccc2)cc1S(=O)(=O)Nc1ccccc1	none
Cc1ccc(C(=O)NCCc2ccc(F)cc2)s1	none
O=C(Nc1nc2ccccc2s1)c1ccc(N2CCCCC2)c([N+](=O)[O-])c1	Arbovirus inh 38
O=C(CCCN1C(=O)/C(=C/c2cccs2)SC1=S)Nc1cccc(C(=O)O)c1	Arbovirus inh 38
O=[N+]([O-])c1ccc(/C=C/C2=NN(c3ccccc3)C(c3ccco3)C2)cc1 (configuration not stated)	ABCB1 block active, ABCG2 block active
CN(Cc1nc(Cc2ccccc2F)no1)Cc1cccc2ncccc12	none
Cc1cc(OC(=O)c2cc(F)c(F)cc2Cl)nc(C)n1	none
